Casp6 inh: blocks human caspase-6 cleavage activity | purified caspase-6, Z-VEID-R110 cleavage fluorescence | actives 0.53% (n = 350,000) | P55212 | inhibition, % at 12.5 µM;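 active means mean inhibition across replicates at least about 35%, with every replicate also reaching that limit, limit read from the data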
Target sequence (P55212 24-179 limits assumed): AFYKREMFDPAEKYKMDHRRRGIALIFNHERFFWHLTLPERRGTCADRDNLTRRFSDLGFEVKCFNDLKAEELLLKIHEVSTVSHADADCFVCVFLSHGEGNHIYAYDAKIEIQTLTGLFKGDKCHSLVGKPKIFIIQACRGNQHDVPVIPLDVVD
Target sequence (P55212 194-293 limits assumed): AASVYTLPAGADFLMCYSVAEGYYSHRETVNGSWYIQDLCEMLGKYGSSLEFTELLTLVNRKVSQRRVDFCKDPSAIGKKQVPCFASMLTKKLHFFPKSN
NSD2 inh: blocks human histone methyltransferase NSD2. NSD2 peptide methylation, AlphaScreen, 120 min. actives 0.54% (n = 310,000). inhibition, % at 12.5 µM. AID 743445; in the data active means inhibition above about 50%
UCH37 DUB inh: inhibitors of human deubiquitinating enzyme UCH37. inhibition, % (no concentration beside the values). actives 0.33% (n = 330,000). Q9Y5K5. purified proteasome/UCH37, Ub-AMC cleavage fluorescence;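 active means mean inhibition over replicate wells above about 20%, limit read from the data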
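Test system – human UCH37 enzyme supplied as purified proteasome complex · Incubation – 30 min preincubation with enzyme, 25 min cleavage at room temperature · Detection – AMC fluorescence from Ub-AMC cleavage, excitation 355 nm, emission 460 nm · Benchmarks – no-proteasome wells (full inhibition) and compound-free wells (no inhibition)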
TDP2 inh: blocks human TDP2 phosphodiesterase activity; recombinant TDP2, T5PNP hydrolysis, p-nitrophenol absorbance 415 nm; actives 0.34% (n = 370,000); AID 720702; inhibition, % at 12.8 µM;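 active means inhibition above the mean of all tested compounds plus 3 SD, set per campaign, cut at about 25% in these data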
Target sequence (O95551 whole entry, looked up): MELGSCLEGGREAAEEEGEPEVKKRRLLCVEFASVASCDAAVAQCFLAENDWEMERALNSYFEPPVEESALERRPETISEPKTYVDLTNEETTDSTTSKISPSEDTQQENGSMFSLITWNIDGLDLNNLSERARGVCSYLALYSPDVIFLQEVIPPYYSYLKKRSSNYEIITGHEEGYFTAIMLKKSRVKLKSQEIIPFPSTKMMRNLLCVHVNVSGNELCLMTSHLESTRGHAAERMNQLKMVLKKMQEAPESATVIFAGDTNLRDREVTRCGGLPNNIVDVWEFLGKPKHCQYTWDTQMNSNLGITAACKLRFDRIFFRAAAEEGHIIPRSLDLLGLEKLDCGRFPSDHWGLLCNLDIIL
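Assay system: recombinant human TDP2 / Reagent: T5PNP substrate at 5 mM, a TopII-DNA adduct mimic / Measured by: epi absorbance from released p-nitrophenol / Evaluation: % inhibition relative to enzyme-containing and enzyme-free wells / Control set: enzyme-free and DMSO wells / Replicates: each compound tested once, singlicate / Schedule: enzyme reaction with compound for 2 h at 37 °C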
LEDGF integ inh: blocks HIV-1 LEDGF/p75-dependent DNA integration; inhibition, % at 3.7 µM; TR-FRET IN-LEDGF/p75 DNA integration, Eu/Cy5; actives 0.64% (n = 370,000); AID 743269;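 active means inhibition above the screen-wide mean plus 3 SD, cut at about 13% in these data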;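 further: signal is the Cy5 over europium emission ratio at 671 and 618 nm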
Alpha artifact: counter-screen for NSD2 inhibitors: AlphaScreen artifacts; AlphaScreen artifact counterscreen, preloaded methylated H4 peptide; shares compounds with NSD2 inh; actives 9.4% (n = 1,500); AC35, µM (titrated, usually from 10 µM); call rule not given here
Large screens that a line does not name were inactive (follow-up assays come after a bar, where shown). Most compounds without a hit are left out; they make up all but 1.3% or so of the library.

CC(C)CNC(=O)c1cnn2c(C(F)(F)F)cc(C(F)(F)F)nc12	NSD2 inh 54 | Alpha artifact inactive
CC(=NNc1ccc([N+](=O)[O-])cc1[N+](=O)[O-])C(C)(C)C(C(=O)O)C(=O)O	none (no result: Casp6 inh, NSD2 inh, TDP2 inh, LEDGF integ inh)
Cc1ccc(NC(=O)COc2ccc(C=NNC(=O)CSCc3ccccc3)cc2)cc1	none (no result: Casp6 inh, NSD2 inh, TDP2 inh, LEDGF integ inh)
O=C1CCCCC1=NNc1ccc(OCc2ccccc2)cc1	none (no result: Casp6 inh, NSD2 inh, TDP2 inh, LEDGF integ inh)
N#Cc1cc(-c2ccccc2)nnc1Oc1ccccc1Cl	NSD2 inh 71 (no result: Casp6 inh) | Alpha artifact inactive
O=C(NN=Cc1cc([N+](=O)[O-])ccc1O)c1ccncc1	none (no result: Casp6 inh, NSD2 inh, TDP2 inh, LEDGF integ inh)
CC(=O)c1ccc(-n2c(-c3cc(-c4ccco4)[nH]n3)n[nH]c2=S)cc1	NSD2 inh 59 (no result: Casp6 inh) | Alpha artifact inactive
O=C1C(=Cc2cccs2)CCc2ccccc21	none (no result: UCH37 DUB inh)
COCC(C)OC(=O)/C(C#N)=C\c1coc2ccc(C)cc2c1=O (configuration not stated)	NSD2 inh 50 (no result: UCH37 DUB inh) | Alpha artifact inactive
COCCNc1nc(-c2ccccc2)nc2ccccc12	NSD2 inh 51 | Alpha artifact inactive
COc1cc(C=NNC(=O)CC23CC4CC(CC(C4)C2)C3)cc(Br)c1OCC(=O)N(C)C	none (no result: Casp6 inh, NSD2 inh, TDP2 inh, LEDGF integ inh)
CN1CCN(/N=C/c2nc(-c3ccccc3Cl)n3ccccc23)CC1	NSD2 inh 67 (no result: Casp6 inh, UCH37 DUB inh) | Alpha artifact inactive
C/C(C/C(C)=C1/SC(=S)NC1=O)=C1\SC(=S)NC1=O	NSD2 inh 132, LEDGF integ inh 20 (no result: Casp6 inh) | Alpha artifact inactive
O=C(NCCCN1CCOCC1)C(=O)NN=Cc1ccc(F)cc1	none (no result: Casp6 inh, NSD2 inh, TDP2 inh, LEDGF integ inh)
O=[N+]([O-])c1ccc(N(CC(O)CN2CCCCC2)S(=O)(=O)c2ccccc2)cc1 (configuration not stated)	NSD2 inh 68 | Alpha artifact inactive
Cc1cccc(NC(=S)N2CCN(c3ccccc3F)CC2)c1C	NSD2 inh 57 | Alpha artifact inactive
Fc1ccc(C2CCNCC2COc2ccc3c(c2)OCO3)cc1 (configuration not stated)	NSD2 inh 64 | Alpha artifact inactive
O=C(Nc1nnc(SCc2ccc(F)cc2)s1)c1ccccn1	NSD2 inh 65 | Alpha artifact inactive
CN(C(=O)CSc1nc(-c2ccc(C(C)(C)C)cc2)c(C#N)c(=O)[nH]1)C1CCCCC1	Casp6 inh 35, NSD2 inh 60 (no result: UCH37 DUB inh) | Alpha artifact inactive
COc1cccc(CNc2cccc3cccnc23)c1O	NSD2 inh 50 (no result: Casp6 inh) | Alpha artifact inactive
Nc1ccc2nn(-c3cc([N+](=O)[O-])ccc3O)nc2c1	NSD2 inh 79 | Alpha artifact inactive
N#Cc1c(N)n(-c2ccc(C(=O)O)cc2)c2nc3ccccc3nc12	NSD2 inh 74 (no result: UCH37 DUB inh) | Alpha artifact inactive
Cc1cc(C)n(N=Cc2cc(Cl)cc(Cl)c2O)c(=O)c1	none (no result: Casp6 inh, NSD2 inh, TDP2 inh, LEDGF integ inh)
Cc1nn(-c2ccccn2)c2c1C(=O)C(Br)CC2 (configuration not stated)	NSD2 inh 100 (no result: Casp6 inh, TDP2 inh, LEDGF integ inh) | Alpha artifact inactive
Cc1ccc(O)c(CNc2cccc3cccnc23)c1	NSD2 inh 118 | Alpha artifact inactive
COc1cccc(CN2C(=O)C(C)N(C(=O)c3c(F)cccc3F)c3ccccc32)c1 (configuration not stated)	NSD2 inh 104 | Alpha artifact inactive
CC1(C)C2CCC1(C)C(OC(=O)CSc1nc(N)cc(=O)[nH]1)C2 (configuration not stated)	NSD2 inh 80 (no result: Casp6 inh) | Alpha artifact inactive
CCCN1C(=O)C(O)(CC(C)=NO)c2ccccc21 (configuration not stated)	none (no result: Casp6 inh, NSD2 inh, TDP2 inh, LEDGF integ inh)
CON=CC(c1ncc(C(F)(F)F)cc1Cl)S(=O)(=O)c1ccccc1 (configuration not stated)	none (no result: Casp6 inh, NSD2 inh, TDP2 inh, LEDGF integ inh)
Cc1ccccc1-n1c(SCC(=O)NN=Cc2c(C)nn(-c3ccccc3)c2C)nc2ccccc2c1=O	none (no result: Casp6 inh, NSD2 inh, TDP2 inh, LEDGF integ inh)
O=C(NN=Cc1ccc(OCc2ccccc2)cc1)c1ccncc1	none (no result: Casp6 inh, NSD2 inh, TDP2 inh, LEDGF integ inh)
CCN(CC)CCSc1nc2ccccc2c(=S)n1-c1ccccc1	NSD2 inh 108 | Alpha artifact inactive
C/C(=N\NS(=O)(=O)c1ccc(C(C)(C)C)cc1)c1ccccc1	none (no result: UCH37 DUB inh)
Nc1ccc(-n2cnc3cc([N+](=O)[O-])ccc32)cc1	none (no result: Casp6 inh)
CC1(C)Cc2c(sc(N=CN3CCCCC3)c2C#N)C(C)(C)N1	none (no result: Casp6 inh, NSD2 inh, TDP2 inh, LEDGF integ inh)
O=C(NN=Cc1cccc([N+](=O)[O-])c1)C1CC(=O)N(c2ccc(Cl)cc2)C1 (configuration not stated)	none (no result: Casp6 inh, NSD2 inh, TDP2 inh, LEDGF integ inh)
N#Cc1c(N)n(-c2ccc(N)cc2)c2nc3ccccc3nc12	none
CCCOc1ccc(C(C)=O)cc1CC(C(N)=O)C(N)=O	NSD2 inh 135 (no result: Casp6 inh) | Alpha artifact inactive
Fc1ccc(CNc2nc(-c3cccnc3)nc3ccccc23)cc1	NSD2 inh 118 | Alpha artifact inactive
CC1=NN(c2ccc(C(=O)O)c(N)c2)C(=O)C1	NSD2 inh 130, LEDGF integ inh 31 | Alpha artifact inactive
CCOC(=O)C1=CN(c2cccc(F)c2)C=C(C(=O)OCC)C1c1cc(OC)c(O)c([N+](=O)[O-])c1	NSD2 inh 57 (no result: Casp6 inh) | Alpha artifact inactive
COCCNC(=S)NN=C1CC(C)CC(C)(C)C1 (configuration not stated)	none (no result: Casp6 inh, NSD2 inh, TDP2 inh, LEDGF integ inh)
Cc1cc(NC(=O)CSc2ncnc3sccc23)no1	none
O=C(ON=Cc1ccc(Br)cc1)c1ccc(F)cc1	none (no result: Casp6 inh, NSD2 inh, TDP2 inh, LEDGF integ inh)
CC1=NOC(=O)/C1=C\c1ccc(-c2ccc(Br)cc2)o1	NSD2 inh 69 | Alpha artifact inactive
C(=NN1CCN(Cc2ccccc2)CC1)c1cccnc1	none (no result: Casp6 inh, NSD2 inh, TDP2 inh, LEDGF integ inh)
CCCCN(C)C(=O)C1CCN(Cc2cccc(OCc3ccccc3)c2)CC1	NSD2 inh 73 | Alpha artifact inactive
O=C(O)CC1SC(=NN=C2CCCCCC2)N(c2ccccc2)C1=O (configuration not stated)	none (no result: Casp6 inh, NSD2 inh, TDP2 inh, LEDGF integ inh)
O=C(c1coc(=O)c(Br)c1)N1CCOCC1	NSD2 inh 141 (no result: Casp6 inh) | Alpha artifact inactive
C=CCN1CCN(C(c2cccc(OC)c2OC)c2nnnn2CCC(C)C)CC1 (configuration not stated)	NSD2 inh 98 | Alpha artifact inactive
CC(Nc1ccc2ccccc2c1)C(=O)N/N=C/c1ccncc1 (configuration not stated)	Casp6 inh 61, NSD2 inh 141 (no result: UCH37 DUB inh) | Alpha artifact inactive
Cc1ccccc1NC(=O)c1c(C)cc(=O)oc1C	none
CC(C)(C)/C=N/NC(=O)CNC(=O)c1ccc2c(c1)OCCO2	NSD2 inh 50 (no result: UCH37 DUB inh) | Alpha artifact inactive
COc1ccccc1CNC(=O)C(NC(=O)Nc1ccccc1)C(C)C (configuration not stated)	NSD2 inh 106 | Alpha artifact inactive
Cc1ccc(-n2c(C)cc(C=NNC(=O)CN(c3ccc(C)cc3C)S(C)(=O)=O)c2C)cc1	none (no result: Casp6 inh, NSD2 inh, TDP2 inh, LEDGF integ inh)
CCN(CC)S(=O)(=O)c1ccc(N=NC2=C(O)CCCC2=O)cc1	none
O=C(c1cc(Br)c(Br)s1)N1CCOCC1	none
CON=C(C)c1ncc(C(F)(F)F)cc1N1CCOCC1	none (no result: Casp6 inh, NSD2 inh, TDP2 inh, LEDGF integ inh)
CC(Oc1ccc(Cl)cc1Cl)C(=O)NC(Cc1ccccc1)C(=O)O (configuration not stated)	NSD2 inh 53 | Alpha artifact inactive

Screening results from PubChem BioAssay.
